From ChEMBL document CHEMBL1141265, “Flavonoids as opioid receptor ligands: identification and preliminary structure-activity relationships” (J Nat Prod, 2007)
Activity calls are given as the source filed them. The rule behind the calls is not given here.

Columns and labels:
[1] = biological target: T1, Delta-type opioid receptor (Homo sapiens, UniProt P41143); experiment: Antagonist activity at human delta opioid receptor expressed in CHO cells by [35S]GTPgammaS assay; type: functional, cell-based
Method in brief: (§1)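 Ke from rightward shift of the agonist concentration–response curve (DAMGO μ, DPDPE δ, U69,593 κ) by one fixed concentration of test compound; membranes from stably transfected CHO cells, 0.1 nM [35S]GTPγS, 10 μM GDP, 50 mM HEPES pH 7.4, 1 h room temperature, duplicates, filtration then scintillation counting; EC50s by three-parameter logistic fit, Ke = [L]/[(A′/A) − 1].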

[2] = Selectivity for antagonist activity at human mu opioid receptor to kappa opioid receptor expressed in CHO cells by [35S]GTP-gamma-S assay; type: functional
[3] = biological target: Kappa-type opioid receptor (Homo sapiens) (UniProt P41145); experiment: Antagonist activity at human kappa opioid receptor expressed in CHO cells by [35S]GTP-gamma-S assay; type: functional, cell-based; method in brief: as §1
[4] = Selectivity for antagonist activity at human delta opioid receptor to kappa opioid receptor expressed in CHO cells by [35S]GTP-gamma-S assay; type: functional
[5] = biological target: Mu-type opioid receptor (Homo sapiens) (UniProt P35372); experiment: Antagonist activity at human mu opioid receptor expressed in CHO cells by [35S]GTP-gamma-S assay; type: functional, cell-based
[6] = Agonist activity at opioid receptor relative to U69,593; type: functional
[7] = biological target: T1, Delta-type opioid receptor; experiment: Intrinsic activity at human delta opioid receptor expressed in CHO cells upto 10 uM by [35S]GTP-gamma-S assay; type: functional, cell-based
Method in brief: (§2)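 Screened at 10 μM for agonist or inverse-agonist activity on CHO membrane homogenates expressing human δ, κ or μ receptor; 0.1 nM [35S]GTPγS, 1 μM GDP, 50 mM HEPES pH 7.4, 1 h room temperature, duplicates; bound label separated by vacuum filtration over GF-B, scintillation counted, normalized to vehicle basal binding; subtype-selective agonist run as positive control.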

[8] = biological target: Mu-type opioid receptor (Homo sapiens) (UniProt P35372); experiment: Intrinsic activity at human […] mu receptor expressed in CHO cells upto 10 uM by [35S]GTP-gamma-S assay; type: functional, cell-based; method in brief: as §2
[9] = biological target: Kappa-type opioid receptor (Homo sapiens) (UniProt P41145); experiment: Intrinsic activity at human kappa opioid receptor expressed in CHO cells upto 10 uM by [35S]GTP-gamma-S assay; type: functional, cell-based; method in brief: as §2
[10] = biological target: T1, Delta-type opioid receptor; experiment: Binding affinity to delta opioid receptor
[11] = Binding affinity to opiate receptor

Sequence of Mu-type opioid receptor (Homo sapiens) (P35372 whole entry): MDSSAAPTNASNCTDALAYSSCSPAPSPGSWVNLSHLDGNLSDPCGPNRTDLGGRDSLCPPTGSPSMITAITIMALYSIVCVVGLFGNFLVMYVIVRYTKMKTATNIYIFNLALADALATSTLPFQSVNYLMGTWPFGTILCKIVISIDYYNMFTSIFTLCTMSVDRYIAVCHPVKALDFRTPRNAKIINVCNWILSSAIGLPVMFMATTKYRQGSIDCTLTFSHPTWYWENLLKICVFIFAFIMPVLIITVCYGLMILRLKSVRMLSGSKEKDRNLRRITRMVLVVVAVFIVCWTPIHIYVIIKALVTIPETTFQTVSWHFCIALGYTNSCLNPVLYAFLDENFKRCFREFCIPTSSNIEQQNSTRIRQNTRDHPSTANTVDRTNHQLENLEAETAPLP
T1 sequence (P41143 whole entry): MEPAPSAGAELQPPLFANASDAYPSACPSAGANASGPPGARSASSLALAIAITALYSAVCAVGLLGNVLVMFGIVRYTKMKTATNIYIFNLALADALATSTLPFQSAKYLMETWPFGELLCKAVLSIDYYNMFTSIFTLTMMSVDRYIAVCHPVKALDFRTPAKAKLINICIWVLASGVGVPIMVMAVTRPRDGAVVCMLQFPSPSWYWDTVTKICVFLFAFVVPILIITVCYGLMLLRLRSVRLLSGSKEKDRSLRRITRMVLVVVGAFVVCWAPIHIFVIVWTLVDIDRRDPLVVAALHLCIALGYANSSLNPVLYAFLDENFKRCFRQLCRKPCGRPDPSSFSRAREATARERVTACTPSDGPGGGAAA
Sequence of Kappa-type opioid receptor (Homo sapiens) (P41145 whole entry): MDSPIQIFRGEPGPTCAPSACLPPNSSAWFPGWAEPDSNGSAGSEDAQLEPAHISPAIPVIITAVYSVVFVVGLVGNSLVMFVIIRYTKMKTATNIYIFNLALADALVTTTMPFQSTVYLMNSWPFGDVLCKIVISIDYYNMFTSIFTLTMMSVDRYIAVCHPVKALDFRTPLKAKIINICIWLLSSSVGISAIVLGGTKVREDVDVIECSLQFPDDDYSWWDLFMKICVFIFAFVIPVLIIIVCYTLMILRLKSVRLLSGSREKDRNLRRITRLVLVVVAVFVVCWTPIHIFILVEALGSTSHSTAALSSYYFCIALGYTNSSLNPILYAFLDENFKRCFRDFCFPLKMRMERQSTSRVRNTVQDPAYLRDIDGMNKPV

Compound	Ke [1] [nM]	Antagonist selectivity ratio [2]	Ke [3] [nM]	Ratio Ki [4]	Ke [5] [nM]	Intrinsic activity [6]	Intrinsic activity [7]	Intrinsic activity [8]	Intrinsic activity [9]	Emax [6] [%]	Ki [10] [nM]	Ratio pKi [2]	Ratio pKi [4]	IC50 [11] [nM]
O=c1cc(-c2ccc(O)cc2)oc2cc(O)ccc12	2090	0.3	1610	1.3	480	–	–	–	–	–	–	–	–	–
COc1ccc([C@@H]2CC(=O)c3c(O)cc(O)cc3O2)cc1O	> 10000	–	> 10000	–	> 10000	–	–	–	–	–	–	–	–	–
Oc1cc(O)c2c(c1)O[C@H](c1ccc(O)c(O)c1)[C@H](O)C2	–	–	–	–	–	inactive	–	–	–	–	–	–	–	–
O=C1CC(c2ccc(O)cc2)Oc2ccccc21 (stereo not drawn) [4'-HYDROXY-FLAVANONE]	3490	1.1	550	6.3	590	–	–	–	–	–	–	–	–	–
Oc1cc(O)c2c(c1)O[C@@H](c1ccc(O)c(O)c1)[C@@H](O)C2 [(+)-EPICATECHIN]	2170	0.52	5810	0.37	3020	inactive	–	–	–	–	–	–	–	–
O=C1c2c(O)cc(O)cc2O[C@H](c2ccc(O)c(O)c2)[C@H]1O [(+)-TAXIFOLIN]	3820	0.93	3280	1.2	3070	–	–	–	–	–	–	–	–	–
O=C(O[C@@H]1Cc2c(O)cc(O)cc2O[C@H]1c1ccc(O)c(O)c1)c1cc(O)c(O)c(O)c1 [(-)-CATECHINGALLATE]	950	0.95	220	4.3	210	–	inactive	inactive	inactive	–	–	–	–	–
Oc1cc(O)c2c(c1)O[C@@H](c1ccc(O)c(O)c1)[C@H](O)C2 [(-)-CATECHIN]	1770	0.67	3600	0.49	2400	–	–	–	–	18	–	–	–	–
O=c1cc(-c2ccc(O)c(-c3c(O)cc(O)c4c(=O)cc(-c5ccc(O)cc5)oc34)c2)oc2cc(O)cc(O)c12 [AMENTOFLAVONE]	6000	>20	490	12	> 10000	–	inactive	inactive	inactive	–	36	–	–	–
O=c1cc(-c2ccc(O)cc2)oc2cc(O)cc(O)c12 [APIGENIN]	970	1	410	2.4	410	–	inactive	inactive	inactive	–	–	–	–	–
Oc1cc(O)c2c(c1)O[C@H](c1ccc(O)c(O)c1)[C@@H](O)C2 [CIANIDANOL]	1180	–	320	–	> 10000	inactive	–	–	–	–	–	>31	3.7	–
O=C(O[C@@H]1Cc2c(O)cc(O)cc2O[C@@H]1c1ccc(O)c(O)c1)c1cc(O)c(O)c(O)c1 [EPICATECHIN GALLATE]	1700	0.79	1900	0.89	1500	–	inactive	inactive	inactive	–	–	–	–	36
Oc1cc(O)c2c(c1)O[C@H](c1cc(O)c(O)c(O)c1)[C@H](O)C2 [EPIGALLOCATECHIN]	1990	1.2	250	8	300	–	inactive	inactive	inactive	–	–	–	–	–
O=c1c(O[C@@H]2O[C@H](CO)[C@H](O)[C@H](O)[C@H]2O)c(-c2ccc(O)c(O)c2)oc2cc(O)cc(O)c12 [HYPEROSIDE]	9070	1.1	340	27	390	–	–	–	–	–	–	–	–	–
CC(C)[C@@H](CN1CC[C@@](C)(c2cccc(O)c2)[C@@H](C)C1)NC(=O)[C@H]1Cc2ccc(O)cc2CN1 [JDTIC]	–	1250	–	3800	–	–	–	–	–	–	–	–	–	–
O=C1C[C@@H](c2ccc(O)cc2)Oc2cc(O)cc(O)c21 [NARINGENIN]	3680	1.4	1700	2.2	2300	–	–	–	–	–	–	–	–	–
Oc1ccc2c3c1O[C@H]1c4[nH]c5c(c4C[C@@]4(O)[C@@H](C2)N(CC2CC2)CC[C@]314)C[C@@]1(O)[C@H]2Cc3ccc(O)c4c3[C@@]1(CCN2CC1CC1)[C@H]5O4 [NORBINALTORPHIMINE]	–	520	–	580	–	–	–	–	–	–	–	–	–	–
